Experimental data published in ChEMBL document CHEMBL1629563, “Pharmacokinetic and safety evaluation of BILR 355, a second-generation nonnucleoside reverse transcriptase inhibitor, in healthy volunteers” (Antimicrob Agents Chemother, 2008).

Columns and labels:
[1] = AUC (0 to last) in healthy human at 50 mg, po administered as single dose; assay type: ADME, organism-based; parameters: dose 50 mg, route oral, time 0 - last; details: plasma
Summary of the method: (§1)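 Healthy male volunteers, six active plus two placebo per dose group, single oral dose in PEG solution with 200 ml water after overnight fast; breakfast 60 to 90 min post-dose. EDTA plasma sampled predose to 144 h. Assayed by validated LC-MS/MS after protein precipitation. Noncompartmental analysis, AUC by linear up/log down trapezoidal rule; Vss = CL/F·(MRTp.o. − 1/Ka).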

Homo sapiens [2] = test: Toxicity in healthy human assessed as occurrence of nausea at 25 mg, po administered as single dose relative to control; assay type: organism-based; details: in vivo
Homo sapiens [3] = test: Ratio of AUC (0 to infinity) in human at 25 mg, po in presence of 100 mg of ritonavir to AUC (0 to infinity) in human at 25 mg, po; assay type: ADME, organism-based; details: in vivo
[4] = Drug excretion in healthy human urine assessed as unchanged drug at 75 mg, po administered as single dose by high-pressure liquid chromatography-tandem mass spectrometry/mass spectrometry method; assay type: ADME, organism-based; details: read-out: Drug uptake
Summary of the method: (§2)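 Urine was collected by weight after one oral dose of BILR 355 in PEG solution in fasted healthy males. Intervals were predose blank, 0-6, 6-24 and 24-72 h, with the bladder voided before each. Aliquots were stored at −20°C and assayed by LC-MS/MS. fe = amount of unchanged drug excreted (Ae) as a percentage of the administered dose.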

Homo sapiens [5] = test: Toxicity in healthy human assessed as occurrence of palpitations at 25 mg, po administered as single dose relative to control; assay type: organism-based; details: in vivo
Homo sapiens [6] = test: Toxicity in healthy human assessed as occurrence of vomiting at 50 mg, po administered as single dose relative to control; assay type: organism-based; details: in vivo
Homo sapiens [7] = test: Toxicity in healthy human assessed as occurrence of migraine at 50 mg, po administered as single dose relative to control; assay type: organism-based; details: in vivo
[8] = Apparent oral clearance in healthy human at 75 mg, po administered as single dose coadministered with 100 mg of ritonavir; assay type: ADME, organism-based; details: in vivo
Summary of the method: (§3)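 Healthy male volunteers, fasted. Ritonavir 100 mg given 10 h before and again together with single oral BILR 355 in PEG solution. EDTA plasma sampled predose to 144 h. LC-MS/MS assay after protein precipitation. Noncompartmental analysis, AUC by linear up/log down trapezoidal rule; Vss = CL/F·(MRTp.o. − 1/Ka).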

[9] = Tmax in healthy human at 50 mg, po administered as single dose coadministered with 100 mg of ritonavir; assay type: ADME, organism-based; details: in vivo
[10] = AUC (0 to last) in healthy human at 100 mg, po administered as single dose; assay type: ADME, organism-based; parameters: dose 100 mg, time 0 - last, route oral; details: plasma; summary of the method: as §1
[11] = Half life in healthy human at 5 mg, po administered as single dose coadministered with 100 mg of ritonavir; assay type: ADME, organism-based; details: in vivo
[12] = Renal clearance in healthy human at 50 mg, po administered as single dose by high-pressure liquid chromatography-tandem mass spectrometry/mass spectrometry method; assay type: ADME, organism-based, Kidney; details: in vivo, read-out: CL_renal (converted)
Homo sapiens [13] = test: Ratio of half life in human at 50 mg, po in presence of 100 mg of ritonavir to half life in human at 50 mg, po; assay type: ADME, organism-based; details: in vivo
Homo sapiens [14] = test: Toxicity in high fat fed healthy human assessed as occurrence of fatigue at 50 mg, po administered as single dose coadministered with 100 mg of ritonavir; assay type: organism-based; details: in vivo
[15] = Mean residence time in healthy human at 100 mg, po administered as single dose; assay type: ADME, organism-based; details: in vivo
Homo sapiens [16] = test: Toxicity in healthy human assessed as occurrence of increase in alanine aminotransferase level at 1 mg, po administered as single dose relative to control; assay type: organism-based; details: in vivo
[17] = Apparent oral clearance in healthy human at 87.5 mg, po administered as single dose coadministered with 100 mg of ritonavir; assay type: ADME, organism-based; details: in vivo; summary of the method: as §3
Homo sapiens [18] = test: Toxicity in healthy human assessed as occurrence of diarrhea at 62.5 mg, po administered as single dose coadministered with 100 mg of ritonavir; assay type: organism-based; details: in vivo
Homo sapiens [19] = test: Toxicity in healthy human assessed as occurrence of maculopapular rash at 62.5 mg, po administered as single dose coadministered with 100 mg of ritonavir; assay type: organism-based; details: in vivo
[20] = Drug excretion in healthy human urine assessed as unchanged drug at 100 mg, po administered as single dose by high-pressure liquid chromatography-tandem mass spectrometry/mass spectrometry method; assay type: ADME, organism-based; details: read-out: Drug uptake; summary of the method: as §2
[21] = Cmax in healthy human at 5 mg, po administered as single dose coadministered with 100 mg of ritonavir by high-pressure liquid chromatography-tandem mass spectrometry/mass spectrometry method; assay type: ADME, organism-based; parameters: dose 5 mg, route oral; details: in vivo
Summary of the method: (§4)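 Healthy male volunteers, fasted overnight, got one oral dose of BILR 355 in PEG solution with 200 ml water. Ritonavir 100 mg was given 10 h before and again with the dose. Plasma was sampled (EDTA) from predose to 144 h and assayed by validated LC-MS/MS. Cmax and Vz/F came from noncompartmental analysis. Vss/F = CL/F·(MRTp.o. − 1/Ka), with Ka from compartmental modelling.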

[22] = Mean residence time in healthy human at 5 mg, po administered as single dose; assay type: ADME, organism-based; details: in vivo
Homo sapiens [23] = test: Toxicity in healthy human assessed as occurrence of frequent bowel movements at 25 mg, po administered as single dose relative to control; assay type: organism-based; details: in vivo
[24] = Tmax in healthy human at 50 mg, po administered as single dose; assay type: ADME, organism-based; details: in vivo
Homo sapiens [25] = test: Toxicity in healthy human assessed as occurrence of neurological eyelid disorder at 5 mg, po administered as single dose relative to control; assay type: organism-based; details: in vivo
Homo sapiens [26] = test: Toxicity in healthy human assessed as occurrence of increase in alanine aminotransferase level at 12.5 mg, po administered as single dose relative to control; assay type: organism-based; details: in vivo
[27] = Apparent volume of distribution in terminal phase in healthy human at 25 mg, po administered as single dose coadministered with 100 mg of ritonavir; assay type: ADME, organism-based; details: in vivo, read-out: Vz/F; summary of the method: as §4
Homo sapiens [28] = test: Toxicity in high fat fed healthy human assessed as occurrence of diarrhea at 50 mg, po administered as single dose coadministered with 100 mg of ritonavir; assay type: organism-based; details: in vivo
[29] = Apparent oral clearance in high fat fed healthy human at 50 mg, po administered as single dose coadministered with 100 mg of ritonavir; assay type: ADME, organism-based; details: in vivo
Summary of the method: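 Fed cohort of 6 healthy men given an FDA-type high-fat breakfast (about 150, 250 and 500 to 600 cal from protein, carbohydrate and fat) 30 min before dosing. Ritonavir 100 mg given 10 h earlier and again with the single oral dose in PEG solution. Plasma sampled to 144 h, LC-MS/MS, noncompartmental analysis.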

[30] = Drug excretion in healthy human urine assessed as unchanged drug at 50 mg, po administered as single dose coadministered with 100 mg of ritonavir by high-pressure liquid chromatography-tandem mass spectrometry/mass spectrometry method; assay type: ADME, organism-based; details: read-out: Drug uptake
Summary of the method: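 Ritonavir 100 mg was given 10 h before and with one oral dose of BILR 355 in PEG solution. Urine was collected by weight as predose blank, then 0-6, 6-24 and 24-72 h, stored at −20°C and assayed by LC-MS/MS. fe = unchanged drug excreted (Ae) as a percentage of dose. Line 50: high-fat breakfast 30 min before dosing.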

`CCN1c2ncc(CCOc3cc[n+]([O-])c4ccccc34)cc2C(=O)N(C)c2cccnc21` [BILR 355] gave an AUC(0-t) [1] of 406 ng·h/mL, an Activity (Homo sapiens [2]) of 0% and a Ratio (Homo sapiens [3]) of 31.1. For the same compound, the dose excreted [4] was 0.602%, the Activity (Homo sapiens [5]) was 0% and the Activity (Homo sapiens [6]) was 0%. It also gave an Activity (Homo sapiens [7]) of 0%, a CL/F [8] of 106 mL/min and a Tmax [9] of 0.958 h. For the same compound, the AUC(0-t) [10] was 1300 ng·h/mL, the half-life [11] was 14.7 h and the CL renal [12] was 9.15 mL/min. The Ratio (Homo sapiens [13]) was 4.6, the Activity (Homo sapiens [14]) was 16.7% and the MRT [15] was 2.23 h. The Activity (Homo sapiens [16]) was 0%, the CL/F [17] was 138 mL/min and the Activity (Homo sapiens [18]) was 0%. The Activity (Homo sapiens [19]) was 0%, the dose excreted [20] was 0.816% and the Cmax [21] was 25.3 ng/mL. It also gave an MRT [22] of 7.74 h, an Activity (Homo sapiens [23]) of 0% and a Tmax [24] of 0.667 h. For the same compound, the Activity (Homo sapiens [25]) was 0%, the Activity (Homo sapiens [26]) was 0% and the Vd/F [27] was 97.6 L. It also gave an Activity (Homo sapiens [28]) of 0%, a CL/F [29] of 104 mL/min and a dose excreted [30] of 3.58%.
